In brackets after ≈: the same amount, converted by molar mass.
What was measured:
Type in all cases: functional
Clostridioides difficile = assay: Antimicrobial activity against Clostridium difficile by agar dilution method
[1] = system: Peptoniphilus asaccharolyticus; assay: Antimicrobial activity against Peptoniphilus asaccharolyticus assessed as resistant isolates by agar dilution method; conditions: pooled result: one value given for 4 cell lines, strains, targets or settings
Outline: (§1)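 Agar dilution following CLSI on brucella agar with 5% lysed defibrinated sheep blood and 1 μg/ml vitamin K1, plates made on test day. Log-phase cells at 0.5 McFarland, about 10^5 CFU/spot by Steers replicator, 48 h anaerobic at 37°C. MIC read as the lowest concentration causing a marked growth change versus control. Resistance counted by CLSI anaerobe breakpoints. Eubacterium lentum ATCC 43055 served as control.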

Parabacteroides merdae [2] = assay: Antimicrobial activity against Bacteroides merdae by agar dilution method
Outline: (§2)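 CLSI agar dilution on enriched brucella agar (5% lysed defibrinated sheep blood, 1 μg/ml vitamin K1), with drug plates made on the test day. Log-phase cells were adjusted to 0.5 McFarland, and about 10^5 CFU/spot was delivered by Steers replicator. Plates were incubated anaerobically at 37°C for 48 h. MIC was the lowest concentration giving a marked growth change versus the control plate. Controls were B. fragilis ATCC 25285 and B. thetaiotaomicron ATCC 29741.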

[3] = system: Clostridium paraputrificum; assay: Antimicrobial activity against Clostridium paraputrificum by agar dilution method
Bacteroides fragilis [4] = assay: Antimicrobial activity against Bacteroides fragilis assessed as resistant isolates by agar dilution method
Outline: (§3)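 CLSI agar dilution on enriched brucella agar (5% lysed defibrinated sheep blood, 1 μg/ml vitamin K1), plates made on test day. Log-phase inocula adjusted to 0.5 McFarland; about 10^5 CFU/spot by Steers replicator. Incubated anaerobically at 37°C for 48 h. MIC was the lowest concentration giving a marked change in growth versus the drug-free control plate. Resistance rates used CLSI anaerobe breakpoints. Controls were B. fragilis ATCC 25285 and B. thetaiotaomicron ATCC 29741.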

Propionibacterium [5] = assay: Antimicrobial activity against Propionibacterium sp. by agar dilution method
Outline: (§4)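 Log-phase isolates were adjusted to 0.5 McFarland, and about 10^5 CFU/spot was delivered by Steers replicator. Plates were incubated anaerobically at 37°C for 48 h. MIC was the lowest concentration giving a marked growth change versus the control plate. Eubacterium lentum ATCC 43055 was the QC strain, with repeats when out of range.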

Phocaeicola vulgatus [6] = assay: Antimicrobial activity against Bacteroides vulgatus by agar dilution method; outline: as §2
Clostridium subterminale = assay: Antimicrobial activity against Clostridium subterminale by agar dilution method
Cutibacterium acnes [7] = assay: Antimicrobial activity against Propionibacterium acnes by agar dilution method; outline: as §4
Bacteroides caccae [8] = assay: Antimicrobial activity against Bacteroides caccae by agar dilution method; outline: as §2
Bacteroides ovatus [9] = assay: Antimicrobial activity against Bacteroides ovatus by agar dilution method; outline: as §2
Finegoldia magna [10] = assay: Antimicrobial activity against Finegoldia magna assessed as resistant isolates by agar dilution method; outline: as §1
Bacteroides uniformis [11] = assay: Antimicrobial activity against Bacteroides uniformis assessed as resistant isolates by agar dilution method; outline: as §3
Clostridium tertium = assay: Antimicrobial activity against Clostridium tertium by agar dilution method
[12] = system: Bacteroides thetaiotaomicron; assay: Antimicrobial activity against Bacteroides thetaiotaomicron by agar dilution method; outline: as §2
Bacteroides nordii [13] = assay: Antimicrobial activity against Bacteroides nordii assessed as resistant isolates by agar dilution method; outline: as §3
Peptostreptococcus sp. = assay: Antimicrobial activity against Peptostreptococcus sp. by agar dilution method; outline: as §4
[Clostridium] innocuum [14] = Antimicrobial activity against Clostridium innocuum assessed as resistant isolates by agar dilution method; conditions: pooled result: one value given for 4 cell lines, strains, targets or settings
Bacteroides eggerthii [15] = assay: Antimicrobial activity against Bacteroides eggerthii assessed as resistant isolates by agar dilution method; outline: as §3
Bacteroides eggerthii [16] = assay: Antimicrobial activity against Bacteroides eggerthii by agar dilution method; outline: as §2
Parvimonas micra = assay: Antimicrobial activity against Micromonas micros by agar dilution method
Outline: (§5)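 Gram-positive anaerobes were tested by CLSI agar dilution on brucella agar enriched with 5% lysed defibrinated sheep blood and 1 μg/ml vitamin K1. Inoculum was log-phase growth at 0.5 McFarland, about 10^5 CFU/spot by replicator. Incubation was anaerobic, 37°C, 48 h. MIC was the lowest concentration with a marked growth change versus the drug-free plate. Eubacterium lentum ATCC 43055 was the control, and tests were repeated if it fell outside the CLSI range.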

[Clostridium] innocuum [17] = Antimicrobial activity against Clostridium innocuum by agar dilution method
Finegoldia magna [18] = assay: Antimicrobial activity against Finegoldia magna by agar dilution method; outline: as §5
Clostridium perfringens = assay: Antimicrobial activity against Clostridium perfringens by agar dilution method
Propionibacterium [19] = assay: Antimicrobial activity against Propionibacterium sp. assessed as resistant isolates by agar dilution method; outline: as §1
Anaerococcus prevotii = assay: Antimicrobial activity against Anaerococcus prevotii by agar dilution method; outline: as §5
[20] = system: Parabacteroides distasonis; assay: Antimicrobial activity against Bacteroides distasonis assessed as resistant isolates by agar dilution method; outline: as §3
Cutibacterium acnes [21] = assay: Antimicrobial activity against Propionibacterium acnes assessed as resistant isolates by agar dilution method; outline: as §1
Bacteroides caccae [22] = assay: Antimicrobial activity against Bacteroides caccae assessed as resistant isolates by agar dilution method; outline: as §3
[23] = system: Peptoniphilus asaccharolyticus; assay: Antimicrobial activity against Peptoniphilus asaccharolyticus by agar dilution method; outline: as §5
[24] = system: Parabacteroides distasonis; assay: Antimicrobial activity against Bacteroides distasonis by agar dilution method; outline: as §2
Phocaeicola vulgatus [25] = assay: Antimicrobial activity against Bacteroides vulgatus assessed as resistant isolates by agar dilution method; outline: as §3
Bacteroides fragilis [26] = assay: Antimicrobial activity against Bacteroides fragilis by agar dilution method; outline: as §2
[27] = system: Bacteroides thetaiotaomicron; assay: Antimicrobial activity against Bacteroides thetaiotaomicron assessed as resistant isolates by agar dilution method; outline: as §3
Bacteroides uniformis [28] = assay: Antimicrobial activity against Bacteroides uniformis by agar dilution method; outline: as §2
Parabacteroides merdae [29] = assay: Antimicrobial activity against Bacteroides merdae assessed as resistant isolates by agar dilution method; outline: as §3
Bacteroides nordii [30] = assay: Antimicrobial activity against Bacteroides nordii by agar dilution method; outline: as §2
Bacteroides ovatus [31] = assay: Antimicrobial activity against Bacteroides ovatus assessed as resistant isolates by agar dilution method; outline: as §3

C[C@@H](O)[C@H]1C(=O)N2C(C(=O)O)=C(S[C@@H]3CN[C@H](CNS(N)(=O)=O)C3)[C@H](C)[C@H]12 [DORIPENEM]
MIC (Clostridioides difficile): 1 µg/mL (≈ 2.38 µM)
Activity [1]: 0%
MIC50 (Parabacteroides merdae [2]): 0.5 µg/mL (≈ 1.19 µM)
MIC90 (Parabacteroides merdae [2]): 1 µg/mL (≈ 2.38 µM)
MIC50 [3]: 1 µg/mL (≈ 2.38 µM)
MIC90 [3]: 2 µg/mL (≈ 4.76 µM)
Activity (Bacteroides fragilis [4]): 1.5%
MIC (Propionibacterium [5]): 0.06 µg/mL (≈ 0.143 µM)
MIC50 (Propionibacterium [5]): 0.06 µg/mL (≈ 0.143 µM)
MIC90 (Propionibacterium [5]): 0.06 µg/mL (≈ 0.143 µM)
MIC50 (Phocaeicola vulgatus [6]): 0.5 µg/mL (≈ 1.19 µM)
MIC90 (Phocaeicola vulgatus [6]): 2 µg/mL (≈ 4.76 µM)
MIC50 (Clostridium subterminale): 1 µg/mL (≈ 2.38 µM)
MIC90 (Clostridium subterminale): 2 µg/mL (≈ 4.76 µM)
MIC (Cutibacterium acnes [7]): 0.06 µg/mL (≈ 0.143 µM)
MIC50 (Cutibacterium acnes [7]): 0.06 µg/mL (≈ 0.143 µM)
MIC90 (Cutibacterium acnes [7]): 0.06 µg/mL (≈ 0.143 µM)
MIC50 (Bacteroides caccae [8]): 0.5 µg/mL (≈ 1.19 µM)
MIC90 (Bacteroides caccae [8]): 2 µg/mL (≈ 4.76 µM)
MIC50 (Bacteroides ovatus [9]): 0.5 µg/mL (≈ 1.19 µM)
MIC90 (Bacteroides ovatus [9]): 2 µg/mL (≈ 4.76 µM)
Activity (Finegoldia magna [10]): 0%
Activity (Bacteroides uniformis [11]): 0%
MIC50 (Clostridium tertium): 1 µg/mL (≈ 2.38 µM)
MIC90 (Clostridium tertium): 2 µg/mL (≈ 4.76 µM)
MIC50 [12]: 0.5 µg/mL (≈ 1.19 µM)
MIC90 [12]: 1 µg/mL (≈ 2.38 µM)
Activity (Bacteroides nordii [13]): 0%
MIC (Peptostreptococcus sp.): 0.06 µg/mL (≈ 0.143 µM)
MIC50 (Peptostreptococcus sp.): 0.06 µg/mL (≈ 0.143 µM)
MIC90 (Peptostreptococcus sp.): 0.5 µg/mL (≈ 1.19 µM)
Activity ([Clostridium] innocuum [14]): 0%
Activity (Bacteroides eggerthii [15]): 0%
MIC50 (Bacteroides eggerthii [16]): 0.5 µg/mL (≈ 1.19 µM)
MIC90 (Bacteroides eggerthii [16]): 1 µg/mL (≈ 2.38 µM)
MIC (Parvimonas micra): 0.06 µg/mL (≈ 0.143 µM)
MIC50 (Parvimonas micra): 0.06 µg/mL (≈ 0.143 µM)
MIC90 (Parvimonas micra): 0.5 µg/mL (≈ 1.19 µM)
MIC50 ([Clostridium] innocuum [17]): 1 µg/mL (≈ 2.38 µM)
MIC90 ([Clostridium] innocuum [17]): 2 µg/mL (≈ 4.76 µM)
MIC50 (Finegoldia magna [18]): 0.125 µg/mL (≈ 0.297 µM)
MIC90 (Finegoldia magna [18]): 0.125 µg/mL (≈ 0.297 µM)
MIC (Clostridium perfringens): 0.06 µg/mL (≈ 0.143 µM)
MIC50 (Clostridium perfringens): 0.06 µg/mL (≈ 0.143 µM)
MIC90 (Clostridium perfringens): 0.125 µg/mL (≈ 0.297 µM)
Activity (Propionibacterium [19]): 0%
MIC (Anaerococcus prevotii): 0.06 µg/mL (≈ 0.143 µM)
MIC50 (Anaerococcus prevotii): 0.06 µg/mL (≈ 0.143 µM)
MIC90 (Anaerococcus prevotii): 0.5 µg/mL (≈ 1.19 µM)
Activity [20]: 0%
Activity (Cutibacterium acnes [21]): 0%
Activity (Bacteroides caccae [22]): 0%
MIC [23]: 0.06 µg/mL (≈ 0.143 µM)
MIC50 [23]: 0.06 µg/mL (≈ 0.143 µM)
MIC90 [23]: 0.5 µg/mL (≈ 1.19 µM)
MIC50 [24]: 0.5 µg/mL (≈ 1.19 µM)
MIC90 [24]: 2 µg/mL (≈ 4.76 µM)
Activity (Phocaeicola vulgatus [25]): 0%
MIC50 (Bacteroides fragilis [26]): 0.5 µg/mL (≈ 1.19 µM)
MIC90 (Bacteroides fragilis [26]): 1 µg/mL (≈ 2.38 µM)
Activity [27]: 0%
MIC50 (Bacteroides uniformis [28]): 0.5 µg/mL (≈ 1.19 µM)
MIC90 (Bacteroides uniformis [28]): 1 µg/mL (≈ 2.38 µM)
Activity (Parabacteroides merdae [29]): 0%
MIC50 (Bacteroides nordii [30]): 0.5 µg/mL (≈ 1.19 µM)
MIC90 (Bacteroides nordii [30]): 1 µg/mL (≈ 2.38 µM)
Activity (Bacteroides ovatus [31]): 0%

— ChEMBL document CHEMBL1275561, “In vitro activities of doripenem, a new broad-spectrum carbapenem, against recently collected clinical anaerobic isolates, with emphasis on the Bacteroides fragilis group” (2008)
